# ChEMBL document CHEMBL3351977, “Chemotherapy of leishmaniasis part XIII: design and synthesis of novel heteroretinoid-bisbenzylidine ketone hybrids as antileishmanial agents” (Bioorg Med Chem Lett, 2015)
# Key:
# [1] = (§1) Cytotoxicity against African green monkey Vero cells assessed as cell viability after 72 hrs by MTT assay; assay type: cell-based; details: chlorocebus sabaeus, Vero cells
# Outline: (§2)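 Vero cells were used, with viability read by MTT assay and podophyllotoxin as the reference cytotoxic drug. CC50 (50% maximum cytotoxic concentration) was estimated with a preformed template following Huber and Koella. Values are mean ± S.D. of three independent experiments.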
# Leishmania donovani [2] = assay: Antileishmanial activity against amastigote stage of Leishmania donovani MHOM/IN/80/Dd8 infected in mouse J774.1 cells after 72 hrs by luciferase reporter gene assay; assay type: functional, organism-based
# Outline: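 Intracellular L. donovani amastigotes growing inside macrophages were exposed to a concentration series. IC50 was obtained by nonlinear regression of the concentration-response curve with a four-parameter Hill equation. Values are mean ± S.D. of three independent experiments. Reference drugs were sodium stibogluconate and miltefosine.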
# [3] = (§3) Selectivity index, ratio of CC50 for African green monkey Vero cells to IC50 for amastigote stage of Leishmania donovani MHOM/IN/80/Dd8; assay type: functional
# Outline: (§4)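 SI was calculated as CC50 on Vero cells (MTT viability) divided by IC50 on L. donovani intramacrophagic amastigotes. IC50 came from four-parameter Hill regression and CC50 from a Huber–Koella template. Both are means of three independent experiments.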
# Vero [4] = assay: as §3; assay type: functional; outline: as §4
# Leishmania donovani [5] = assay: Ratio of Miltefosine IC50 to compound IC50 for amastigote stage of Leishmania donovani MHOM/IN/80/Dd8 infected in mouse J774.1 cells; assay type: functional
# Leishmania donovani [6] = assay: Ratio of Sodium stibogluconate IC50 to compound IC50 for amastigote stage of Leishmania donovani MHOM/IN/80/Dd8 infected in mouse J774.1 cells; assay type: functional
# Vero [7] = assay: as §1; assay type: cell-based; details: chlorocebus sabaeus, vero, 72 h; outline: as §2
# [8] = Leishmania donovani, MHOM/IN/80/Dd8, J774.1, 72 h
Compound,IC50 (Leishmania donovani [2]; [8]) [µM],CC50 at 72 h [1] [µM],Ratio CC50/IC50 [3],also measured
COc1cc(/C=C2\CN(C(=O)c3cc(/C=C/C4C(C)=CCCC4(C)C)on3)C/C(=C\c3ccc(O)c(OC)c3)C2=O)ccc1O (stereo unspecified),1.83,23.4,12.81,
COc1cc(/C=C2\CN(C(=O)c3cc(/C=C/C4C(C)=CCCC4(C)C)on3)C/C(=C\c3cc(OC)c(OC)c(OC)c3)C2=O)cc(OC)c1OC (stereo unspecified),4.7,25.3,5.38,
CC1=CCCC(C)(C)C1/C=C/c1cc(C(=O)N2C/C(=C\c3ccc(Cl)cc3)C(=O)/C(=C/c3ccc(Cl)cc3)C2)no1 (stereo unspecified),> 40,,,
SODIUM ANTIMONY GLUCONATE [listing 1 of 2 here],,,,Ratio CC50/IC50 (Vero [4]): > 7.53
COc1cc(/C=C2\CN(C(=O)c3cc(/C=C/C4C(C)=CCCC4(C)C)on3)C/C(=C\c3ccc(OCc4ccccc4)c(OC)c3)C2=O)ccc1OCc1ccccc1 (stereo unspecified),5.02,> 400,>79.68,Ratio IC50 (Leishmania donovani [5]): 1.6; Ratio IC50 (Leishmania donovani [6]): 10
SODIUM ANTIMONY GLUCONATE [listing 2 of 2 here],,,,CC50 (Vero [7]): > 400 µM; IC50 (Leishmania donovani [2]; j774.1): 53.1 µM
CCCCCCCCCCCCCCCCOP(=O)([O-])OCC[N+](C)(C)C [MILTEFOSINE],8.1,,6.52,
COc1ccc(/C=C2\CN(C(=O)c3cc(/C=C/C4C(C)=CCCC4(C)C)on3)C/C(=C\c3ccc(OC)c(OC)c3)C2=O)cc1OC (stereo unspecified),3.75,45.8,12.2,

# The next lines start with results.
IC50 (Leishmania donovani [2]; [8]) [µM],Compound,CC50 at 72 h [1] [µM],Ratio CC50/IC50 [3],also measured
> 40,CC1=CCCC(C)(C)C1/C=C/c1cc(C(=O)N2C/C(=C\c3ccc(OCc4ccccc4)cc3)C(=O)/C(=C/c3ccc(OCc4ccccc4)cc3)C2)no1 (stereo unspecified),,,
> 20,COc1ccccc1/C=C1\CN(C(=O)c2cc(/C=C/C3C(C)=CCCC3(C)C)on2)C/C(=C\c2ccccc2OC)C1=O (stereo unspecified),,,
> 40,COc1ccc(/C=C2\CN(C(=O)c3cc(/C=C/C4C(C)=CCCC4(C)C)on3)C/C(=C\c3ccc(OC)cc3)C2=O)cc1 (stereo unspecified),,,
6.1,CCOc1cc(/C=C2\CN(C(=O)c3cc(/C=C/C4C(C)=CCCC4(C)C)on3)C/C(=C\c3ccc(O)c(OCC)c3)C2=O)ccc1O (stereo unspecified),27.7,4.53,
